Data from ChEMBL document CHEMBL2177078, “New positron emission tomography (PET) radioligand for imaging σ-1 receptors in living subjects” (J Med Chem, 2012).
The source made the active and inactive calls. The rule behind the calls is not given here.

What was measured:
[1] = system: CHO; assay: Cellular uptake in CHO cells after 30 to 120 mins by liquid scintillation counting; type: ADME, cell-based, Cricetulus griseus; conditions: chinese hamster
Summary of the method: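 Uptake in CHO cells in Ham's F-12, empty-pcDNA or S1R-transfected (0.8 μg DNA, 2 × 10^5 cells/well). [18F]13 at 2 μCi per well or [3H]1, 30 and 120 min, triplicate. Cells washed with cold PBS and lysed in 1 N NaOH. Counted by gamma counter (18F) or liquid scintillation (3H), normalized to Bradford protein.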

[2] = organism: Mus musculus; assay: Biodistribution in mouse corpus callosum at 200 uCi after 60 mins by autoradiography; type: ADME, organism-based; conditions: in vivo, 1 h
Summary of the method: (§1)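 Mice injected iv with 200-250 μCi tracer; brains taken 60 min later after saline perfusion, snap frozen and cut as 12 μm sagittal sections. Sections air-dried 10 min, exposed to 18F-sensitive phosphor screens 12 h at 4 °C, then imaged; anatomy confirmed by Nissl staining. Blocking arm given BD1047 (1 mg/kg) 10 min before tracer.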

[3] = system: Cerebellum; assay: Biodistribution in mouse cerebellum at 200 uCi after 60 mins by autoradiography; type: ADME, organism-based; conditions: in vivo, 1 h; summary of the method: as §1
[4] = system: Hippocampus; assay: Biodistribution in mouse hippocampus at 200 uCi after 60 mins by autoradiography; type: ADME, organism-based; conditions: in vivo, 1 h; summary of the method: as §1
[5] = system: Cortex; assay: Biodistribution in mouse cortex at 200 uCi after 60 mins by autoradiography; type: ADME, organism-based; conditions: in vivo, 1 h; summary of the method: as §1
[6] = organism: Mus musculus; assay: Biodistribution in mouse brain facial nucleus at 200 uCi after 60 mins by autoradiography; type: ADME, organism-based; conditions: in vivo, 1 h; summary of the method: as §1
[7] = system: Brain; assay: Drug uptake in Balb C mouse brain at 630-690 uCi, iv after 60 mins by HPLC analysis; type: ADME, organism-based; conditions: in vivo, 1 h
Summary of the method: (§2)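 Balb C mice (n=2 per time point) received 630-690 μCi tracer iv; brain and liver collected at 30 and 60 min. Tissue homogenized in 500 μL ice-cold acetonitrile, centrifuged 9,400 g for 4 min. Supernatants run on reversed-phase radio-HPLC; percent intact parent = parent peak area/total peak area × 100, decay corrected to dosing. Extraction efficiency checked by gamma counting.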

[8] = system: Liver; assay: Drug uptake in Balb C mouse liver at 630-690 uCi, iv after 60 mins by HPLC analysis; type: ADME, organism-based; conditions: in vivo, 1 h; summary of the method: as §2
[9] = system: Brain; assay: Drug uptake in Balb C mouse brain at 630-690 uCi, iv after 30 mins by HPLC analysis; type: ADME, organism-based; conditions: in vivo, 0.5 h; summary of the method: as §2
[10] = system: Liver; assay: Drug uptake in Balb C mouse liver at 630-690 uCi, iv after 30 mins by HPLC analysis; type: ADME, organism-based; conditions: in vivo, 0.5 h; summary of the method: as §2
[11] = system: Brain; assay: Biodistribution in mouse brain at 200 uCi administered 10 mins post BD1047 treatment measured after 60 mins by autoradiography; type: ADME, organism-based; conditions: in vivo, 1 h; summary of the method: as §1
[12] = organism: Mus musculus; assay: Biodistribution in mouse midbrain at 200 uCi after 60 mins by autoradiography; type: ADME, organism-based; conditions: in vivo, 1 h; summary of the method: as §1
[13] = system: Brain; assay: Biodistribution in mouse brain assessed as reduction in compound uptake at 95-125 uCi, iv administered 10 mins post BD1047 treatment measured after 60 mins by PET imaging; type: ADME, organism-based; conditions: in vivo, 1 h
Summary of the method: (§3)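 Normal Balb C mice (20-30 g) under isoflurane (3% induction, 1-3% maintenance). […] Dynamic list-mode microPET acquisition started just before injection and ran 60 min; images reconstructed by 2D OSEM, whole-brain time-activity curves.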

[14] = system: Brain; assay: Biodistribution in mouse brain assessed as reduction in compound uptake at 95-125 uCi, iv administered 10 mins post FTC-146 treatment measured after 60 mins by PET imaging; type: ADME, organism-based; conditions: in vivo, 1 h
Summary of the method: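 Normal Balb C mice (20-30 g) under isoflurane (3% induction, 1-3% maintenance). […] Dynamic microPET list-mode acquisition for 60 min, OSEM reconstruction. Whole-brain uptake from time-activity curves, reduction read at 60 min.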

[15] = system: CHO; assay: Cellular uptake in CHO cells after 30 to 120 mins by gamma counting; type: ADME, cell-based, Cricetulus griseus; conditions: chinese hamster
Summary of the method: (§4)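 CHO cells grown in Ham's F-12, seeded 2 × 10^5 per well, transfected 24 h later with 0.8 μg empty pcDNA (control) or 0.8 μg S1R (OPRS1) DNA; medium refreshed at 12 h. At 24 h post-transfection, exposed to [18F] tracer (2 μCi/well) for 30 and 120 min, triplicate wells. Washed twice with cold PBS, lysed in 1 N NaOH, gamma counted; normalized to Bradford protein.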

[16] = system: Brain; assay: Biodistribution in mouse brain at 95-125 uCi, iv by PET imaging; type: ADME, organism-based; conditions: in vivo; summary of the method: as §3
[17] = system: Brain; assay: Biodistribution in mouse brain assessed as reduction in compound uptake at 95-125 uCi, iv administered 10 mins post haloperidol treatment measured after 60 mins by PET imaging; type: ADME, organism-based; conditions: in vivo, 1 h; summary of the method: as §3
[18] = Displacement of [3H]di-o-tolylguanidine from Sigma2 receptor in rat liver homogenate; type: tissue-based
Summary of the method: (§5)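 Competition binding of unlabeled ligand in rat brain or rat liver homogenates. S2R binding run in the presence of 300 nM 1 to mask S1R sites. Liver assays run on a 96-well platform.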

[19] = Displacement of [3H]di-o-tolylguanidine from Sigma2 receptor in rat brain homogenate; type: tissue-based; summary of the method: as §5
[20] = target: T1, Sigma non-opioid intracellular receptor 1 (Rattus norvegicus, UniProt Q9R0C9); assay: Displacement of [3H](+)-pentazocine from Sigma1 receptor in rat brain homogenate; type: tissue-based
[21] = Binding affinity to acetylcholine esterase at 100 nM
[22] = Binding affinity to sodium channel site 2 at 100 nM
[23] = Binding affinity to calcium channel L type at 100 nM
[24] = Binding affinity to alpha bungarotoxin insensitive neuronal nicotinic receptor at 100 nM
[25] = Binding affinity to peripheral muscarinic receptor at 100 nM
[26] = target: T2, Muscarinic acetylcholine receptor M2 (Homo sapiens) (UniProt P08172); assay: Binding affinity to muscarinic M2 receptor at 100 nM
T2 sequence (whole entry): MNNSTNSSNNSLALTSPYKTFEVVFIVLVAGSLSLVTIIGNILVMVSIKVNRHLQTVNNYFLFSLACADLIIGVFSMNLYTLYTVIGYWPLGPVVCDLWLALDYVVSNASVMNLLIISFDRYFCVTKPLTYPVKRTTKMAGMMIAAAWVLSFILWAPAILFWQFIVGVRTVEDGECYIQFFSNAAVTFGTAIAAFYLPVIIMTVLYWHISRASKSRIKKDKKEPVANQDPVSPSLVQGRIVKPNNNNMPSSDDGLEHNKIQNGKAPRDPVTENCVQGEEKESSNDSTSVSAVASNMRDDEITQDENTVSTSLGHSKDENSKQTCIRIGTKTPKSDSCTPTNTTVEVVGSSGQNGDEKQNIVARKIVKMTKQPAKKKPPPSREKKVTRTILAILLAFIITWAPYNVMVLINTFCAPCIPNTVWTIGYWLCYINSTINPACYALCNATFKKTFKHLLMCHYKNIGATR

[27] = target: Histamine H2 receptor (Homo sapiens) (UniProt P25021); assay: Binding affinity to histamine H2 receptor at 100 nM
[28] = Binding affinity to alpha-2 adrenergic receptor at 100 nM
[29] = target: Sigma non-opioid intracellular receptor 1 (Homo sapiens) (UniProt Q99720); assay: Binding affinity to Sigma1 receptor overexpressed in CHO cells after 30 to 120 mins by gamma counting; type: cell-based; conditions: tested as the 18F-labelled form; summary of the method: as §4
[30] = target: Sigma non-opioid intracellular receptor 1 (Homo sapiens) (UniProt Q99720); assay: Binding affinity to Sigma1 receptor overexpressed in CHO cells after 120 mins by gamma counting relative to control; type: cell-based; conditions: tested as the 18F-labelled form
Summary of the method: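 CHO cells grown in Ham's F-12, 2 × 10^5 per well, transfected 24 h later with 0.8 μg empty pcDNA (control) or S1R (OPRS1) cDNA; medium refreshed at 12 h. At 24 h post-transfection, 2 μCi [18F] tracer per well; triplicates; 30 and 120 min uptake, two cold PBS washes, 1 N NaOH lysis, γ counting, normalized to Bradford protein.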

[31] = target: T1, Sigma non-opioid intracellular receptor 1; assay: Displacement of [3H](+)-pentazocine from Sigma1 receptor in rat liver homogenate; type: tissue-based
[32] = target: Sodium-dependent noradrenaline transporter (Homo sapiens) (UniProt P23975); assay: Binding affinity to norepinephrine transporter at 100 nM
Chain of Sodium-dependent noradrenaline transporter (Homo sapiens) (P23975 whole entry): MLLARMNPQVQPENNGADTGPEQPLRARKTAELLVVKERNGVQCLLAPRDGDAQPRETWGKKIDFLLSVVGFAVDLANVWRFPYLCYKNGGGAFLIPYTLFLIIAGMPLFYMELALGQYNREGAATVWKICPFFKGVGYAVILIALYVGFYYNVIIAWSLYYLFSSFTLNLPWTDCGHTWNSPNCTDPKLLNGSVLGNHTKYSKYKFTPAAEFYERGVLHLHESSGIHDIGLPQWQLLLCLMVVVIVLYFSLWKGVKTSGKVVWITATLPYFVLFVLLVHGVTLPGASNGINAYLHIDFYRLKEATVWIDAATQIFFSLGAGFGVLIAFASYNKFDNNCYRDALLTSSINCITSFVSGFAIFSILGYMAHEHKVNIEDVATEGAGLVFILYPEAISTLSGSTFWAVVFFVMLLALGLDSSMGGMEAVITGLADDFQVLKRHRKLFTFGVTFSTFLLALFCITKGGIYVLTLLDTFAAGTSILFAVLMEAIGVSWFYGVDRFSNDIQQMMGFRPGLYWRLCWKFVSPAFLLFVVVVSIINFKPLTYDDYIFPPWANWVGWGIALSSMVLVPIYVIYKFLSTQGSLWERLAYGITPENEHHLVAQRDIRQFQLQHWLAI

T1 sequence (Q9R0C9 whole entry): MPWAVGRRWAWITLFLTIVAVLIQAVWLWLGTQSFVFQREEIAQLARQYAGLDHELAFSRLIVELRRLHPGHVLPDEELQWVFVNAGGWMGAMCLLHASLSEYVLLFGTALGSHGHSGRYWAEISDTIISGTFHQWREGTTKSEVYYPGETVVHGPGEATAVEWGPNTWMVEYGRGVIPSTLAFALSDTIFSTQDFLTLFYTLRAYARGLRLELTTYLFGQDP
Chain of Sigma non-opioid intracellular receptor 1 (Homo sapiens) (Q99720 whole entry): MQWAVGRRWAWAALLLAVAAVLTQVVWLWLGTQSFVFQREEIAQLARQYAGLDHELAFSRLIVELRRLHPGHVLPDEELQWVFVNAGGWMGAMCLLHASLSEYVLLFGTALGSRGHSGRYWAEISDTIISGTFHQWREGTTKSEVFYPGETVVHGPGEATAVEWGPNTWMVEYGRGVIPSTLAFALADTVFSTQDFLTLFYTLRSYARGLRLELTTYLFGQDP
Chain of Histamine H2 receptor (Homo sapiens) (P25021 whole entry): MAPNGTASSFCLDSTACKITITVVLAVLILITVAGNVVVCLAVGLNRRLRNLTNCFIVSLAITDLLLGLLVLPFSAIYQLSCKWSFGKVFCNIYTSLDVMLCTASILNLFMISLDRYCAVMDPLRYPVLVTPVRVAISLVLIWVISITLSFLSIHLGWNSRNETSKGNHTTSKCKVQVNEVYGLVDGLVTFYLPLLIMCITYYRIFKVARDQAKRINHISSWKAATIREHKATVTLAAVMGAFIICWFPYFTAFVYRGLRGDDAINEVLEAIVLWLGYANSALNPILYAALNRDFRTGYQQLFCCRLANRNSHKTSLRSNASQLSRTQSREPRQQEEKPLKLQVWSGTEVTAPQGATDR

Question: Which Drug uptake [1] does the source give for [3H]c1cc2c(c([3H])c1O)[C@@]1(C)CCN(CC=C(C)C)[C@@H](C2)[C@H]1C here?
Answer: The Drug uptake was “Active”.

Question: For O=c1sc2cc(CCC[18F])ccc2n1CCN1CCCCCC1, which Drug uptake [2] is on record?
Answer: Its Drug uptake is “Not Active”.

Question: And the Drug uptake [3]?
Answer: The Drug uptake was “Active”.

Question: What about the Drug uptake [4] of the same compound?
Answer: Its Drug uptake is “Active”.

Question: What about the Drug uptake [5] of the same compound?
Answer: The Drug uptake was “Active”.

Question: And the Drug uptake [6]?
Answer: The Drug uptake was “Active”.

Question: What about the Drug uptake [7] of the same compound?
Answer: The Drug uptake was 100%.

Question: And the Drug uptake [8]?
Answer: The Drug uptake was 27%.

Question: What about the Drug uptake [9] of the same compound?
Answer: The Drug uptake was 100%.

Question: What about the Drug uptake [10] of the same compound?
Answer: The Drug uptake was 34%.

Question: And the Drug uptake [11]?
Answer: Its Drug uptake is “Not Active”.

Question: And the Drug uptake [12]?
Answer: Its Drug uptake is “Active”.

Question: What about the Drug uptake [13] of the same compound?
Answer: The Drug uptake was 81%.

Question: What about the Drug uptake [14] of the same compound?
Answer: The Drug uptake was 82%.

Question: And the Drug uptake [15]?
Answer: The Drug uptake was “Active”.

Question: What about the Drug uptake [16] of the same compound?
Answer: Its Drug uptake is “Active”.

Question: What about the Drug uptake [17] of the same compound?
Answer: Its Drug uptake is 80%.

Question: Which results are given for CCCc1ccc2c(c1)sc(=O)n2CCN1CCCCCC1?
Answer: Ki [18]: 0.247 µM; Ki [19]: 0.627 µM; Ki [20]: 0.0017 µM

Question: Which Activity [21] does the source give for O=c1sc2cc(CCCF)ccc2n1CCN1CCCCCC1 here?
Answer: The Activity was less than 50%.

Question: What about the Activity [22] of the same compound?
Answer: Its Activity is less than 50%.

Question: What about the Activity [23] of the same compound?
Answer: The Activity was less than 50%.

Question: And the Activity [24]?
Answer: The Activity was less than 50%.

Question: What about the Activity [25] of the same compound?
Answer: The Activity was less than 50%.

Question: What about the Activity [26] of the same compound?
Answer: Its Activity is less than 50%.

Question: And the Activity [27]?
Answer: Its Activity is less than 50%.

Question: And the Activity [28]?
Answer: The Activity was less than 50%.

Question: And the Activity [29]?
Answer: The Activity was “Active”.

Question: And the fold change (FC) [30]?
Answer: The fold change (FC) was 4.

Question: What about the Ki [18] of the same compound?
Answer: The Ki was 0.467 µM.

Question: And the Ki [31]?
Answer: The Ki was 0.00096 µM.

Question: And the Activity [32]?
Answer: The Activity was less than 50%.
